Measured values taken from ChEMBL document CHEMBL1909567, “Synthesis and structure-activity relationship studies in translocator protein ligands based on a pyrazolo[3,4-b]quinoline scaffold” (J Med Chem, 2011).

What was measured:
Translocator protein = Translocator protein (Rattus norvegicus, UniProt P16257); assay: Displacement of [3H]PK11195 from TSPO in Sprague-Dawley rat brain homogenates after 90 mins by liquid scintillation spectrometry; type: tissue-based
Rattus norvegicus [1] = assay: Antinociceptive activity in rat peripheral mononeuropathy model assessed as decrease in left paw pressure at 5 mg/kg, po after 30 mins by analgesimetry (reference value: 59.65 +/- 2.6 g); type: functional
Mus musculus [2] = assay: Antianxiety activity in mouse assessed as increase in time spent in illuminated area at 10 mg/kg, po after 30 mins by light/dark box test (reference value: 116.4 +/- 7.5 sec); type: functional
In short: (§1)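 Male mice, housed 15 per cage, placed in the test room 24 h before testing for acclimatization. Drugs were given po in 1% carboxymethylcellulose at 10 mL/kg, 30 min before the light/dark box test. Time spent in the light box (s) was recorded. Values are mean ± SEM of at least 8 mice per group. ANOVA with Fisher's PLSD was used against vehicle.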

Rattus norvegicus [3] = assay: Antinociceptive activity in rat peripheral mononeuropathy model assessed as decrease in right paw pressure at 5 mg/kg, po after 15 mins by analgesimetry (reference value: 34.8 +/- 3.7 g); type: functional
Rattus norvegicus [4] = assay: Antinociceptive activity in rat peripheral mononeuropathy model assessed as decrease in right paw pressure at 5 mg/kg, po after 30 mins by analgesimetry (reference value: 31.3 +/- 2.8 g); type: functional
Mus musculus [5] = assay: Antianxiety activity in mouse assessed as increase in time spent in illuminated area at 30 mg/kg, po after 30 mins by light/dark box test (reference value: 116.4 +/- 7.5 sec); type: functional; in short: as §1
Rattus norvegicus [6] = assay: Antinociceptive activity in rat peripheral mononeuropathy model assessed as decrease in left paw pressure at 5 mg/kg, po after 15 mins by analgesimetry (reference value: 63.5 +/- 2.8 g); type: functional
Rattus norvegicus [7] = assay: Antinociceptive activity in rat peripheral mononeuropathy model assessed as decrease in left paw pressure at 50 mg/kg, po after 15 mins by analgesimetry (reference value: 63.5 +/- 2.8 g); type: functional
Rattus norvegicus [8] = assay: Antinociceptive activity in rat peripheral mononeuropathy model assessed as decrease in right paw pressure at 5 mg/kg, po after 45 mins by analgesimetry (reference value: 32.9 +/- 2.6 g); type: functional
Rattus norvegicus [9] = assay: Antinociceptive activity in rat peripheral mononeuropathy model assessed as decrease in left paw pressure at 5 mg/kg, po after 45 mins by analgesimetry (reference value: 63.0 +/- 2.4 g); type: functional
Mus musculus [10] = assay: Antianxiety activity in mouse assessed as increase in time spent in illuminated area at 3 mg/kg, po after 30 mins by light/dark box test (reference value: 116.4 +/- 7.5 sec); type: functional; in short: as §1
Rattus norvegicus [11] = assay: Antinociceptive activity in rat peripheral mononeuropathy model assessed as decrease in right paw pressure at 50 mg/kg, po after 45 mins by analgesimetry (reference value: 32.9 +/- 2.6 g); type: functional
Rattus norvegicus [12] = assay: Antinociceptive activity in rat peripheral mononeuropathy model assessed as decrease in right paw pressure at 50 mg/kg, po after 30 mins by analgesimetry (reference value: 31.3 +/- 2.8 g); type: functional
Rattus norvegicus [13] = assay: Antinociceptive activity in rat peripheral mononeuropathy model assessed as decrease in left paw pressure at 50 mg/kg, po after 45 mins by analgesimetry (reference value: 63.0 +/- 2.4 g); type: functional
Rattus norvegicus [14] = assay: Antinociceptive activity in rat peripheral mononeuropathy model assessed as decrease in left paw pressure at 50 mg/kg, po after 30 mins by analgesimetry (reference value: 59.65 +/- 2.6 g); type: functional
Rattus norvegicus [15] = assay: Antinociceptive activity in rat peripheral mononeuropathy model assessed as decrease in right paw pressure at 50 mg/kg, po after 15 mins by analgesimetry (reference value: 34.8 +/- 3.7 g); type: functional
Mus musculus [16] = assay: Antianxiety activity in mouse assessed as increase in time spent in illuminated area at 1 mg/kg, po by light/dark box test (reference value: 116.4 +/- 7.5 sec); type: functional; in short: as §1

Sequence of Translocator protein (P16257 whole entry, looked up): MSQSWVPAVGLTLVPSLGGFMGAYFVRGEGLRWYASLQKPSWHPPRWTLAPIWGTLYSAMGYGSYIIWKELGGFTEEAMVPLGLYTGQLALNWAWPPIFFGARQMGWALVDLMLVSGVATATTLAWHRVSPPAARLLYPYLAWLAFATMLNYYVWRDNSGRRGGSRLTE

Cc1c2ccccc2nc2c1c(=O)n(-c1ccccc1)n2CC(=O)N(C)Cc1ccccc1
IC50 (Translocator protein): 881 nM

CCCCN(C)C(=O)Cn1c2nc3ccccc3c(C)c2c(=O)n1-c1ccccc1
IC50 (Translocator protein): 65 nM

CCN(CC)C(=O)Cn1c2nc3ccccc3c(C)c2c(=O)n1-c1ccccc1
IC50 (Translocator protein): 180 nM

CCN(CC)C(=O)Cn1c2nc3ccccc3c(C)c2c(=O)n1-c1ccc(F)cc1
IC50 (Translocator protein): 2270 nM

Cc1c2ccccc2nc2c1c(=O)n(-c1ccc(F)cc1)n2CC(=O)N(C)c1ccc(Cl)cc1
Activity (Rattus norvegicus [1]): 57.7 g | Time (Mus musculus [2]): 117.5 s | Activity (Rattus norvegicus [3]): 35.6 g | Activity (Rattus norvegicus [4]): 36.4 g | IC50 (Translocator protein): 6.8 nM | Time (Mus musculus [5]): 111.3 s | Activity (Rattus norvegicus [6]): 58.7 g | Activity (Rattus norvegicus [7]): 60.7 g | Activity (Rattus norvegicus [8]): 36.3 g | Activity (Rattus norvegicus [9]): 64.1 g | Time (Mus musculus [10]): 106.8 s | Activity (Rattus norvegicus [11]): 36.3 g | Activity (Rattus norvegicus [12]): 47.2 g | Activity (Rattus norvegicus [13]): 63.1 g | Activity (Rattus norvegicus [14]): 59.3 g | Activity (Rattus norvegicus [15]): 49.4 g

Cc1c2ccccc2nc2c1c(=O)n(-c1ccccc1)n2CC(=O)N(C)c1ccc(Cl)cc1
Activity (Rattus norvegicus [1]): 63.6 g | Time (Mus musculus [2]): 112.3 s | Activity (Rattus norvegicus [3]): 39.2 g | Activity (Rattus norvegicus [4]): 35.9 g | IC50 (Translocator protein): 1.8 nM | Time (Mus musculus [5]): 107.6 s | Activity (Rattus norvegicus [6]): 57.8 g | Activity (Rattus norvegicus [7]): 61 g | Activity (Rattus norvegicus [8]): 33.4 g | Activity (Rattus norvegicus [9]): 61.4 g | Time (Mus musculus [10]): 103.8 s | Activity (Rattus norvegicus [11]): 37 g | Activity (Rattus norvegicus [12]): 44 g | Activity (Rattus norvegicus [13]): 59 g | Activity (Rattus norvegicus [14]): 58 g | Activity (Rattus norvegicus [15]): 48.1 g

CCCCN(CCCC)C(=O)Cn1c2nn(-c3ccccc3)c(=O)c-2c(C)c2ccccc21
IC50 (Translocator protein): 0.34 nM

Cc1c2c(=O)n(-c3ccccc3)nc-2n(CC(=O)N(C)c2ccc(Cl)cc2)c2ccccc12
IC50 (Translocator protein): 0.13 nM

Cc1c2ccccc2nc2c1c(=O)n(-c1ccccc1)n2CC(=O)N(C)c1ccccc1
IC50 (Translocator protein): 117 nM

Cc1c2c(=O)n(-c3ccc(F)cc3)nc-2n(CC(=O)N(C)c2ccc(Cl)cc2)c2ccccc12
IC50 (Translocator protein): 0.28 nM

CCN(CC)C(=O)Cn1c2nn(-c3ccccc3)c(=O)c-2c(C)c2ccccc21
IC50 (Translocator protein): 0.83 nM

CCCCN(CCCC)C(=O)Cn1c2nc3ccccc3c(C)c2c(=O)n1-c1ccccc1
IC50 (Translocator protein): 152 nM

CCN(Cc1ccccc1)C(=O)Cn1c(=O)n(C)c2cnc(-c3ccccc3)nc21
Time (Mus musculus [2]): 162.3 s | Time (Mus musculus [16]): 110.8 s | Time (Mus musculus [10]): 137.3 s

CCCCN(C)C(=O)Cn1c2nc3ccccc3c(C)c2c(=O)n1-c1ccc(Cl)cc1
IC50 (Translocator protein): 144 nM

CCCN(CCC)C(=O)Cn1c2nc3ccccc3c(C)c2c(=O)n1-c1ccccc1
IC50 (Translocator protein): 90 nM

Cc1c2ccccc2nc2c1c(=O)n(-c1ccccc1)n2CC(=O)N(Cc1ccccc1)C(C)C
IC50 (Translocator protein): 304 nM

CN1C(=O)CN=C(c2ccccc2)c2cc(Cl)ccc21 [DIAZEPAM]
Time (Mus musculus [16]): 171.63 s

CCCN(CCC)C(=O)Cn1c2nc3ccccc3c(C)c2c(=O)n1-c1ccc(F)cc1
IC50 (Translocator protein): 87 nM

CCCCN(C)C(=O)Cn1c2nn(-c3ccccc3)c(=O)c-2c(C)c2ccccc21
Time (Mus musculus [2]): 151.5 s | IC50 (Translocator protein): 0.14 nM | Time (Mus musculus [16]): 103.7 s | Time (Mus musculus [10]): 117.4 s

CCN(Cc1ccccc1)C(=O)Cn1c2nc3ccccc3c(C)c2c(=O)n1-c1ccccc1
IC50 (Translocator protein): 220 nM

CCCN(CCC)C(=O)Cn1c2nc3ccccc3c(C)c2c(=O)n1-c1ccc(Cl)cc1
IC50 (Translocator protein): 90 nM

CCCCN(Cc1ccccc1)C(=O)Cn1c2nc3ccccc3c(C)c2c(=O)n1-c1ccccc1
IC50 (Translocator protein): 697 nM

CCCCN(C)C(=O)Cn1c2nc3ccccc3c(C)c2c(=O)n1-c1ccc(F)cc1
IC50 (Translocator protein): 110 nM

COc1ccc(N(C)C(=O)Cn2c3nc4ccccc4c(C)c3c(=O)n2-c2ccccc2)cc1
IC50 (Translocator protein): 17 nM

CCCCN(C)C(=O)Cn1c2nn(-c3ccc(F)cc3)c(=O)c-2c(C)c2ccccc21
IC50 (Translocator protein): 0.13 nM

Cc1c2ccccc2nc2c1c(=O)n(-c1ccc(Cl)cc1)n2CC(=O)N(C)c1ccc(Cl)cc1
Activity (Rattus norvegicus [1]): 58.4 g | Time (Mus musculus [2]): 169 s | Activity (Rattus norvegicus [3]): 44.8 g | Activity (Rattus norvegicus [4]): 35.8 g | IC50 (Translocator protein): 16 nM | Time (Mus musculus [16]): 108.9 s | Activity (Rattus norvegicus [6]): 61.4 g | Activity (Rattus norvegicus [7]): 62.2 g | Activity (Rattus norvegicus [8]): 32.7 g | Activity (Rattus norvegicus [9]): 63.8 g | Time (Mus musculus [10]): 135.2 s | Activity (Rattus norvegicus [11]): 42.5 g | Activity (Rattus norvegicus [12]): 49.4 g | Activity (Rattus norvegicus [13]): 64.8 g | Activity (Rattus norvegicus [14]): 61.8 g | Activity (Rattus norvegicus [15]): 56.3 g

Cc1c2ccccc2nc2c1c(=O)n(-c1ccccc1)n2CC(=O)N(Cc1ccccc1)Cc1ccccc1
IC50 (Translocator protein): 3460 nM

Cc1c2ccccc2nc2c1c(=O)n(-c1ccccc1)n2CC(=O)N(C(C)C)C(C)C
IC50 (Translocator protein): 1390 nM
